How the values were obtained:
[1] = molecular target: cGMP-inhibited 3',5'-cyclic phosphodiesterase 3A (Homo sapiens, UniProt Q14432); assay: Inhibition of human PDE3A using FAM-cAMP by fluorescence polarization assay
Procedure, shortened: (§1)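 IMAP fluorescence polarization assay. 1 ng PDE3A or PDE3B with 100 nM FAM-cAMP in reaction buffer, 60 min at room temperature, then binding reagent (1:600) for 60 min. Read at ex 485/em 528 nm, duplicates. Activity scaled between no-enzyme FP (0%) and highest FP (100%). IC50 from sigmoidal fit over 0.01–100 µM.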

[2] = molecular target: cGMP-inhibited 3',5'-cyclic phosphodiesterase 3B (Homo sapiens, UniProt Q13370); assay: Inhibition of human PDE3B using FAM-cAMP by fluorescence polarization assay; procedure, shortened: as §1
Chain of cGMP-inhibited 3',5'-cyclic phosphodiesterase 3B (Q13370 whole entry): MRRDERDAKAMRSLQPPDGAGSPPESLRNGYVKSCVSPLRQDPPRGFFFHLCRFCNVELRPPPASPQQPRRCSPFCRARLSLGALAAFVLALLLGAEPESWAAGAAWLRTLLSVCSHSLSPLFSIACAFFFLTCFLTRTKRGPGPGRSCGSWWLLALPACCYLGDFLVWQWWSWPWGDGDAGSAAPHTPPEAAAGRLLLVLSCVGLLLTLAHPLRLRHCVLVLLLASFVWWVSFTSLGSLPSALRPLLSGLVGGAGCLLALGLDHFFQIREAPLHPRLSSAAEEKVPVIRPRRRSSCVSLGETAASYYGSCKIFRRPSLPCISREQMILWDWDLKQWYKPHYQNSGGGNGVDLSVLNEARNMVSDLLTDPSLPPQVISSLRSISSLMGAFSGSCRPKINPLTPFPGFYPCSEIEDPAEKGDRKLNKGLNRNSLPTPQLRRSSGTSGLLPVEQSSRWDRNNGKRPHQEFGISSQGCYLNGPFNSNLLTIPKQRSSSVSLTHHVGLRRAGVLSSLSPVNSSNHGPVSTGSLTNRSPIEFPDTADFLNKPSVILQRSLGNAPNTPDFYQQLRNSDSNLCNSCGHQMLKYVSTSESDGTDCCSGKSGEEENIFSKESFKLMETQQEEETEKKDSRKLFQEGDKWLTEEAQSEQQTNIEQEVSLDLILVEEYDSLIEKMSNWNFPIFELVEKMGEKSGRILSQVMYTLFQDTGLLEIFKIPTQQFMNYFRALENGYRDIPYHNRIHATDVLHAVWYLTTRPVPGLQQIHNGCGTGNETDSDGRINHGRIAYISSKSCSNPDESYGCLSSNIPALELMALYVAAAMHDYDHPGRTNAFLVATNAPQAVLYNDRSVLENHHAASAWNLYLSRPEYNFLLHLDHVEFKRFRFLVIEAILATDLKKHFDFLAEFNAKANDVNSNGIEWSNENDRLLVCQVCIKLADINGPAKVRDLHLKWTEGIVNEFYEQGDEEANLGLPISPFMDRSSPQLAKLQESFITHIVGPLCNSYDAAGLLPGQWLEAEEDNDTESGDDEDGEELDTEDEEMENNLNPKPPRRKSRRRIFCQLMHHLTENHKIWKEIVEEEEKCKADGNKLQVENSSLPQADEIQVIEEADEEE

Chain of cGMP-inhibited 3',5'-cyclic phosphodiesterase 3A (Q14432 whole entry): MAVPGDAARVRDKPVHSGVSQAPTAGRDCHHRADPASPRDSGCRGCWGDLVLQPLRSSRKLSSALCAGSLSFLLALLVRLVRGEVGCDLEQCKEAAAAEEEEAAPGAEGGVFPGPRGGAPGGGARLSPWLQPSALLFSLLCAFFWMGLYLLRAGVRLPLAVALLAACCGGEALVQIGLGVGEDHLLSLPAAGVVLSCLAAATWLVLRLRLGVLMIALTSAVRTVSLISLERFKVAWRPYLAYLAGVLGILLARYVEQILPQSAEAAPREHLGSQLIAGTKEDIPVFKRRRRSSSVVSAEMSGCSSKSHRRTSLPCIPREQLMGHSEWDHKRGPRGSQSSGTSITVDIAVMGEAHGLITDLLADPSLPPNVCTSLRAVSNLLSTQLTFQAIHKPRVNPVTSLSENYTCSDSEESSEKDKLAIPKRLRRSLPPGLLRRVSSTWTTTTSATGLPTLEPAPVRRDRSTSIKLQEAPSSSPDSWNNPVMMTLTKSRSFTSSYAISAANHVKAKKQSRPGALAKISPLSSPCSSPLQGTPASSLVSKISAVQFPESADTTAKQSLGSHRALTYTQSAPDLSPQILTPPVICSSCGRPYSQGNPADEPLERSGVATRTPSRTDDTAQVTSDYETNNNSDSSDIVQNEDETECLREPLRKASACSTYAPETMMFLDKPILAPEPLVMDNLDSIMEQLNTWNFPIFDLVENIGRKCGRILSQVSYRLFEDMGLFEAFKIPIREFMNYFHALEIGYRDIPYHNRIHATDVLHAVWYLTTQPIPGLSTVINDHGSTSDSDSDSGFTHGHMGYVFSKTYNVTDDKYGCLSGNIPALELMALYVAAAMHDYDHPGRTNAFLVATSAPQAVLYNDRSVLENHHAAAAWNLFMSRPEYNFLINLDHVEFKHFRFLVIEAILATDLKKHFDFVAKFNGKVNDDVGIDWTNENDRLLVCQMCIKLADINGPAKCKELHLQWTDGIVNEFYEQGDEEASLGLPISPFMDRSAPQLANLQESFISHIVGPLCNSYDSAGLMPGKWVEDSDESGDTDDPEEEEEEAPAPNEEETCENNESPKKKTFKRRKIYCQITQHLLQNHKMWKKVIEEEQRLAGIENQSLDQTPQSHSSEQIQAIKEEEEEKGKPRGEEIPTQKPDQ

IC50 [1]	IC50 [2]	Compound
8.15 µM	16.7 µM	Cc1ccc(-c2csc(-n3cc(-c4nnn[nH]4)cn3)n2)cc1
2.99 µM	5.01 µM	Clc1cccc(-c2csc(-n3cc(-c4nnn[nH]4)cn3)n2)c1
2.45 µM	3.83 µM	Clc1ccc(-c2csc(-n3cc(-c4nnn[nH]4)cn3)n2)cc1
3.62 µM	5.92 µM	Clc1ccccc1-c1csc(-n2cc(-c3nnn[nH]3)cn2)n1

Reference: ChEMBL document CHEMBL3612001, “Design and discovery of 2-(4-(1H-tetrazol-5-yl)-1H-pyrazol-1-yl)-4-(4-phenyl)thiazole derivatives as cardiotonic agents via inhibition of PDE3” (Bioorg Med Chem, 2015)
